Activity calls are given as the source filed them. The calls are words filed in the database; no cut-off is given here.

For test [1], the target named is YEATS domain-containing protein 4 (GAS41) (Homo sapiens) (UniProt O95619). Nature of the test: Stabilization of GAS41 in human MV4-11 cells assessed as inhibition of high temperature-induced GAS41 protein degradation at 20 uM incubated for 5 hrs by cellular thermal shift assay.
Test [2] concerns the target T1, YEATS domain-containing protein 2 (Homo sapiens) (UniProt Q9ULM3).
T1 sequence (whole entry): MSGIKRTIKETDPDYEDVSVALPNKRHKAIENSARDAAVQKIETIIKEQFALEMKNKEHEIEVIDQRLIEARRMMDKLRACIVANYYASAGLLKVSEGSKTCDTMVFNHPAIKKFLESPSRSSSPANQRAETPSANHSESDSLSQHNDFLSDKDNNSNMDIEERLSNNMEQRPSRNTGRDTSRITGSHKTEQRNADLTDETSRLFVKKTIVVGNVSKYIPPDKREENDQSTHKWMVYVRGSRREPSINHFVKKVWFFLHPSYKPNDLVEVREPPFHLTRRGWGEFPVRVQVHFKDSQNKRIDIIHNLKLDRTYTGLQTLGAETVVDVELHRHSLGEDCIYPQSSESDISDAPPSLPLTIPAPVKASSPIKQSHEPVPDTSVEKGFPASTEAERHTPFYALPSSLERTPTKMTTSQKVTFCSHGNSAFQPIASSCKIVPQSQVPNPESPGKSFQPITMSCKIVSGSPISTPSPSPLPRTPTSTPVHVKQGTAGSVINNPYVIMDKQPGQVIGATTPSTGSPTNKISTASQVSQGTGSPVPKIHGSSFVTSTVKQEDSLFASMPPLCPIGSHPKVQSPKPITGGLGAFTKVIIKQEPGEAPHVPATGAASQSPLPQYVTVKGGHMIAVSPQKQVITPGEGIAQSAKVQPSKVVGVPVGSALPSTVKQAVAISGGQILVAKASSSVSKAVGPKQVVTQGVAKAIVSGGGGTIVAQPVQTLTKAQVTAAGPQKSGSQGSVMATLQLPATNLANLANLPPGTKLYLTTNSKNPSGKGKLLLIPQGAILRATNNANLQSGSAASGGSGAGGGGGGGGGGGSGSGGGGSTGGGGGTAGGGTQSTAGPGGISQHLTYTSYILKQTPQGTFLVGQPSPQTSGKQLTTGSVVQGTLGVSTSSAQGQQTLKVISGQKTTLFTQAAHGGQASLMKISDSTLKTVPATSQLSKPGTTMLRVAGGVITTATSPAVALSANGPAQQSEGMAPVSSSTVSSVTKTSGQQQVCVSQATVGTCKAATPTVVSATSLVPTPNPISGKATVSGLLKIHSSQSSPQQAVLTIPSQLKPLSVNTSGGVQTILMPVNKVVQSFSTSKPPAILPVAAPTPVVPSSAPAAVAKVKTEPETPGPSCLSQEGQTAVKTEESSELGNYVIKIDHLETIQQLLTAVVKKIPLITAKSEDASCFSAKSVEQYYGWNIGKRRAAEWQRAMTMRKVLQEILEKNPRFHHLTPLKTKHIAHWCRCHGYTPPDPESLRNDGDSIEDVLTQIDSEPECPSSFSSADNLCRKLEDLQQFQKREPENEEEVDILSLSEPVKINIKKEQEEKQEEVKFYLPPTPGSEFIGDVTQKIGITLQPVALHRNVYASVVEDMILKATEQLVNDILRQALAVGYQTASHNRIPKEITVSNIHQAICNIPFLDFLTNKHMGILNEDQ
The test is described as follows: Inhibition of human His-YEATS2 YEATS domain and biotinylated […] peptide interaction at 20 uM by AlphaScreen assay.

The target in test [3] is T2, Protein ENL (Homo sapiens) (UniProt Q03111).
T2 sequence (whole entry): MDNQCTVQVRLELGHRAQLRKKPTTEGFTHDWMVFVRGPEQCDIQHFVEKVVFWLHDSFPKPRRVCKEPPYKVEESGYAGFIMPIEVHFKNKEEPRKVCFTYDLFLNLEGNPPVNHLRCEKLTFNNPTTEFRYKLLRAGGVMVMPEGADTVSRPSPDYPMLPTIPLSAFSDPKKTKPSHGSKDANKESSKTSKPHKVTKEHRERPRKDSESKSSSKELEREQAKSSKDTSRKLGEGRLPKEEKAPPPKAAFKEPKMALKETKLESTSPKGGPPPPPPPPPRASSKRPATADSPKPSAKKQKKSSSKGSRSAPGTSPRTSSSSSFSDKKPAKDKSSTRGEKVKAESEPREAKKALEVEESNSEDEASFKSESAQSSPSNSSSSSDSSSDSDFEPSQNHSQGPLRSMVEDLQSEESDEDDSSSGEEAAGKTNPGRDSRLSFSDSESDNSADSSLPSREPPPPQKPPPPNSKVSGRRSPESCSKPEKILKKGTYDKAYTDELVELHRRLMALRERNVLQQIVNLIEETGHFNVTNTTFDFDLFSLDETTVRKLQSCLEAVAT
Nature of the test: Stabilization of ENL in human MV4-11 cells assessed as inhibition of high temperature-induced ENL protein degradation at 20 uM incubated for 5 hrs by cellular thermal shift assay. It counts as cell-based. In short, it runs like this: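 Cells (MOLM13, MV4;11 or HeLa) were treated with 20 μM compound or DMSO for 5 h, washed with PBS and resuspended in PBS with protease inhibitors, about 3 million cells per aliquot. Aliquots were heated 3 min at the indicated temperatures, then held 2 min at room temperature. Lysis was by NP40/glycerol/DTT buffer and three freeze-thaw cycles, followed by a 13,000 rpm spin at 4 °C. Soluble ENL, GAS41 or AF9 in supernatants was measured by western blot with β-actin loading control.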

Test [4] deals with MOLM-13. Nature of the test: Growth inhibition of human MOLM13 cells incubated for 6 days in presence of JQ1 by CellTiter-Glo luminescent cell viability assay. The following applies: MOLM-13, 144 h. On the technique in general: Cellular ATP, detected with luciferase, serves as a proxy for viable cell number.
Test [5] deals with MOLM-13. The test is described as follows: Growth inhibition of human MOLM-13 cells incubated for 6 days by CellTiter-Glo luminescent cell viability assay. The following applies: MOLM-13, 144 h.
The target of test [6] is T2, Protein ENL (Homo sapiens). The test is described as follows: Inhibition of human His-ENL YEATS domain and biotinylated H3K9ac peptide interaction at 5 uM by AlphaScreen assay. (In general: Bead proximity is the source of the signal in Alpha formats.)

Sequence of YEATS domain-containing protein 4 (GAS41) (Homo sapiens) (O95619 whole entry, looked up, the tested form may be a part): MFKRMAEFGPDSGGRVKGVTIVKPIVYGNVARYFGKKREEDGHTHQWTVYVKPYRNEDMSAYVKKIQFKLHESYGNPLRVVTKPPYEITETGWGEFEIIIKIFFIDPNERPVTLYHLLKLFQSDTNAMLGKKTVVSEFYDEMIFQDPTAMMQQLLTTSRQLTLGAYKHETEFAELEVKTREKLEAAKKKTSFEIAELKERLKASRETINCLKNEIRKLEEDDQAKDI

By GI50 is commonly meant the concentration that inhibits growth by half. Turning to `CN(C)Cc1ccc(CNC(=O)c2ccc3nncn3c2)cc1`, in test [1], the outcome was inactive. Also, the inhibition result in test [2] and in test [6] was “Active” in each case. Besides, in test [3], the result was Active. The GI50 was determined as 1.34 µM in the test with MOLM-13 [4] and 3.64 µM in the test with MOLM-13 [5].
